Activity calls are given as the source filed them. No cut-off for these calls is given here.
Key:
[1] = tested on: Mus musculus; test: Toxicity in […](H-2k) mouse assessed as effect on creatine kinase level at 100 mg/kg/day, ip; type: organism-based; parameters: route intraperitoneal; details: in vivo
[2] = tested on: Mus musculus; test: Toxicity in […](H-2k) mouse assessed as effect on GPT level at 100 mg/kg/day, po; type: organism-based; parameters: route oral; details: in vivo
[3] = tested on: Mus musculus; test: Toxicity in […](H-2k) mouse assessed as effect on GPT level at 100 mg/kg/day, […]; type: organism-based; details: in vivo
[4] = tested on: Mus musculus; test: Hepatotoxicity against Swiss-Webster mouse assessed as GPT at 100 mg/kg/day measured after 14 days postinfection; type: toxicity, organism-based; details: in vivo, 336 h
[5] = tested on: Trypanosoma cruzi; test: Antitrypanosomal activity against Trypanosoma cruzi Y bloodstream forms infected in Swiss-Webster mouse assessed as decrease in parasitemia at 100 mg/kg/day, ip administered 8 days postinfection measured on day 120; type: functional; details: route intraperitoneal
Procedure, shortened: (§1)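 Male Swiss mice infected i.p. with 10^4 Y strain bloodstream forms. Given 0.2 ml i.p. at 5 and 8 dpi, or daily for 10 days from 5 dpi; reference drug given by gavage. Parasitemia measured by the Pizzi-Brener method, cumulative mortality checked daily to 120 dpi, n ≥ 6 per group.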

[6] = tested on: Trypanosoma cruzi; test: Antitrypanosomal activity against Trypanosoma cruzi Y bloodstream forms infected in Swiss-Webster mouse assessed as survival rate of mouse at 100 mg/kg/day, ip administered 8 days postinfection measured on day 120; type: functional; details: route intraperitoneal
Procedure, shortened: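 Every-other-day i.p. dosing (5 doses, each 48 h apart) of 100 mg/kg/day in male Swiss mice inoculated with 10^4 Y-strain bloodstream trypomastigotes, n ≥ 6 parasitemia-positive animals. Mortality recorded daily up to 120 dpi as cumulative percentage.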

[7] = tested on: Trypanosoma cruzi; test: Antitrypanosomal activity against Trypanosoma cruzi Y infected in Swiss-Webster mouse assessed as decrease in parasite load at 100 mg/kg/day, ip administered 5 days post-infection for 10 consecutive days measured on day 120; type: functional; details: route intraperitoneal; procedure, shortened: as §1
[8] = tested on: Trypanosoma cruzi; test: Antitrypanosomal activity against bloodstream forms of Trypanosoma cruzi Y after 24 hrs by light microscopy in presence of 96% mouse blood; type: functional, organism-based
Procedure, shortened: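 Bloodstream trypomastigotes held at 4°C in freshly isolated mouse blood (96%) with serial dilutions up to 32 μM. Live motile parasites counted by light microscopy in a Neubauer chamber, giving an IC50 for each exposure time.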

[9] = tested on: Trypanosoma cruzi; test: Antitrypanosomal activity against Trypanosoma cruzi 855 epimastigotes after 24 hrs by light microscopy; type: functional, organism-based; details: Trypanosoma cruzi, 855, 24 h
Procedure, shortened: (§2)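 Epimastigotes from 5-day exponential cultures, 5 × 10^6 parasites/ml in LIT medium, incubated at 28°C up to 96 h with DB766 0 to 32 μM or Bz 0 to 250 μM. Counted daily in a Neubauer chamber. IC50 averaged from at least three determinations in duplicate.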

[10] = tested on: Trypanosoma cruzi; test: Antitrypanosomal activity against Trypanosoma cruzi MS1523 epimastigotes after 24 hrs by light microscopy; type: functional, organism-based; details: MS1523, 24 h; procedure, shortened: as §2
[11] = tested on: Trypanosoma cruzi; test: Antitrypanosomal activity against Trypanosoma cruzi RBVIII epimastigotes after 24 hrs by light microscopy; type: functional, organism-based; procedure, shortened: as §2
[12] = Cytotoxicity against Swiss-Webster mouse cardiomyocytes after 72 hrs by MTT assay; type: cell-based, Cardiomyocyte; details: read-out: LC50
Procedure, shortened: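 Primary embryonic cardiomyocytes from Swiss mice, uninfected, incubated 24 h or 72 h at 37°C, 5% CO2, with 0 to 96 μM in DMEM. MTT read at 490 nm; LC50 taken as concentration reducing viability by 50%; at least three experiments in duplicate.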

[13] = tested on: Mus musculus; test: Toxicity in male Swiss-Webster mouse assessed as mortality at cumulative dose of 200 mg/kg, ip measured after 48 hrs; type: organism-based; parameters: dose 200 mg/kg, route intraperitoneal; details: in vivo
Procedure, shortened: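 Uninfected 8–10-week-old female and male Swiss Webster and C3H/He (H-2k) mice injected i.p. on day 1 every 2 h with escalating doses: 5, 15, 30, 50 and 100 mg/kg (cumulative 20, 50, 100, 200 mg/kg). Toxic and subtoxic signs inspected on days 2–3 per OECD guidelines; tolerated dose set at 48 h.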

[14] = tested on: Trypanosoma cruzi; test: Antitrypanosomal activity against Trypanosoma cruzi Y bloodstream forms infected in Swiss-Webster mouse assessed as decrease in parasite load at 25 mg/kg/day, ip administered 5 days postinfection for 10 consecutive days measured after 8 days; type: functional; parameters: scale not given: the % may be the effect or the level left; details: route intraperitoneal; procedure, shortened: as §1
[15] = tested on: Trypanosoma cruzi; test: Antitrypanosomal activity against Trypanosoma cruzi Y bloodstream forms infected in Swiss-Webster mouse assessed as decrease in parasite load at 50 mg/kg/day, ip administered 5 days postinfection for 10 consecutive days measured after 8 days; type: functional; parameters: scale not given: the % may be the effect or the level left; details: route intraperitoneal
Procedure, shortened: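 Eight-week-old male Swiss mice infected i.p. with 10^4 Y-strain bloodstream trypomastigotes; parasitemia-positive mice only (n ≥ 6). Dosing i.p. (0.2 ml) daily for 10 consecutive days from parasitemia onset (5 dpi). Parasitemia at the 8 dpi peak counted by Pizzi-Brener method; reduction relative to infected untreated group.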

[16] = tested on: Trypanosoma cruzi; test: Antitrypanosomal activity against Trypanosoma cruzi Y bloodstream forms infected in Swiss-Webster mouse assessed as survival of mouse at 25 mg/kg/day, ip administered 5 days postinfection for 10 consecutive days measured on day 120; type: functional, organism-based; procedure, shortened: as §1
[17] = tested on: Trypanosoma cruzi; test: Antitrypanosomal activity against Trypanosoma cruzi Columbian bloodstream forms infected in C3H mouse assessed as decrease in parasite load at 25 mg/kg/day, ip administered 21 days postinfection measured on day 44; type: functional; parameters: scale not given: the % may be the effect or the level left; details: route intraperitoneal
Procedure, shortened: (§3)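 C3H/He mice infected i.p. with 10^2 Colombian strain bloodstream forms. Treatment started at parasitemia onset (21 dpi) with daily doses for 10 treatments, 0.1 ml i.p. Parasitemia measured by the Pizzi-Brener method; n ≥ 6 parasitemic mice per group.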

[18] = tested on: Trypanosoma cruzi; test: Antitrypanosomal activity against Trypanosoma cruzi Columbian bloodstream forms infected in C3H mouse assessed as decrease in parasite load at 50 mg/kg/day, ip administered 21 days postinfection measured on day 45; type: functional, organism-based; procedure, shortened: as §3
[19] = tested on: Trypanosoma cruzi; test: Antitrypanosomal activity against Trypanosoma cruzi Columbian bloodstream forms infected in C3H mouse assessed as decrease in parasite load in 25 mg/kg/day, po administered 5 days postinfection for 10 consecutive days measured after 120 days; type: functional, organism-based
[20] = tested on: Trypanosoma cruzi; test: Antitrypanosomal activity against Trypanosoma cruzi Columbian bloodstream forms infected in C3H mouse assessed as survival of mouse at 100 mg/kg/day, po administered 5 days postinfection for 10 consecutive days measured after 31 days; type: functional
Procedure, shortened: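 Male C3H/He (H-2k) mice infected i.p. with 5 × 10^3 Colombian-strain bloodstream trypomastigotes; only parasitemia-positive mice grouped (n ≥ 6). DB766 100 mg/kg/day given i.p. (0.1 ml) or by gavage (0.1 ml), daily for 10 treatments. Parasitemia by Pizzi-Brener method; mortality checked daily, expressed as cumulative percentage.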

[21] = tested on: Trypanosoma cruzi; test: Antitrypanosomal activity against Trypanosoma cruzi Columbian bloodstream forms infected in C3H mouse assessed as decrease in cardiac parasite load at 100 mg/kg/day, ip administered 5 days postinfection for 10 consecutive days measured after 43 days; type: functional; parameters: scale not given: the % may be the effect or the level left; details: route intraperitoneal
Procedure, shortened: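 Male C3H/He mice infected i.p. with 5 × 10^3 Colombian strain bloodstream forms, given 100 mg/kg/day i.p. daily for 10 days. At 43 dpi, H&E-stained 3 μm heart sections scored for amastigote nests and infiltrates (>10 mononuclear cells) over at least 100 fields. Three sections each from at least three mice.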

**Q.** Which results are given for `CC(C)Oc1cc(NC(=N)c2ccccn2)ccc1-c1ccc(-c2ccc(NC(=N)c3ccccn3)cc2OC(C)C)o1`?
**A.** Activity [1]: Non-toxic; Activity [2]: Non-toxic; Activity [3]: Non-toxic; Activity [4]: Non-toxic; inhibition in vivo at 100 mg/kg/day [5]: > 99%; Activity [6]: 60%; inhibition in vivo at 100 mg/kg/day [7]: > 98%; IC50 [8]: 60 nM; IC50 [9]: 90 nM; IC90 [9]: 330 nM; IC50 [10]: 170 nM; IC90 [10]: 410 nM; IC50 [11]: 180 nM; IC90 [11]: 440 nM; CC50 at 72 h [12]: 16.4 µM; Activity [13]: Non-toxic; Activity [14]: 88%; Activity [15]: 98%; Activity [16]: Active; Activity [17]: 73%; Activity [18]: inactive; Activity [19]: inactive; Activity [20]: 100%; Activity [21]: 95%

Reference: ChEMBL document CHEMBL1649306, “Arylimidamide DB766, a potential chemotherapeutic candidate for Chagas' disease treatment” (Antimicrob Agents Chemother, 2010)
